Results on eight compounds are retold here after PubChem BioAssay AID504436 (Sanford-Burnham Center for Chemical Genomics, 2011).

Active and inactive are the calls of the source.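 The calls were made as follows: active = mean IC50 below 20 µM in the confirmatory beta-arrestin antagonist test; inactive = the rest.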

Apelin receptor (Homo sapiens), sequence (P35414 whole entry, looked up, the tested form may be a part): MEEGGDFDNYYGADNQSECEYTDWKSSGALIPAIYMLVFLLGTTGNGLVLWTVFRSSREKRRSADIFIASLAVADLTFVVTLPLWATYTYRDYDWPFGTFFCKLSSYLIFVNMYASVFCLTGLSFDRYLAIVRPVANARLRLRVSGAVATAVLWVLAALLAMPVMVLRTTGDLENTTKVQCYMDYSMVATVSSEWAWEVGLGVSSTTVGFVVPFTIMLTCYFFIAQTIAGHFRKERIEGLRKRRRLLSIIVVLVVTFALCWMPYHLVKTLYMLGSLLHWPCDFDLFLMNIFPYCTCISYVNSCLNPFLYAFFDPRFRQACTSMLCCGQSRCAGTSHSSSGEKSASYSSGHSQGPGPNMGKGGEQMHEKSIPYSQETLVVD

This assay concerns the target Apelin receptor (Homo sapiens) (UniProt P35414). As to the kind of experiment: APJ receptor antagonists, beta-arrestin recruitment, SAR follow-up, cell-based, CHO-K1 AGTRL-1, PathHunter luminescence, set 5 (AID 504436). The note with it: antagonist. An outline of the steps: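 System: CHO-K1 PathHunter APJ beta-arrestin cells. Also added: Apelin-13, 10 nM final. Dosing: dose-response compound series. Timing: overnight seeding, 90 min exposure at 25 °C, 60 min detection. Detection: luminescence from beta-gal fragment complementation upon beta-arrestin recruitment.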
On the technique in general: Arrestin recruitment assays detect the binding of arrestin to an activated receptor.
Turning to `O=C(Oc1coc(CN2CCOCC2)cc1=O)c1ccccc1`, the IC50 (commonly the concentration needed to halve the response being measured) was > 79 µM (inactive).
To `COc1ccc(SCc2cc(=O)c(OC(=O)c3ccc(Cl)c([N+](=O)[O-])c3)co2)cc1` belongs 8.27 µM.
To `O=C(Oc1coc(CSc2ccc(OC(F)(F)F)cc2)cc1=O)c1ccc(Cl)c([N+](=O)[O-])c1` belongs “inactive”.
`Cc1cc(C)nc(SCc2cc(=O)c(OC(=O)c3ccc(-c4nccs4)cc3)co2)n1`: the IC50 was > 79 µM (inactive).
With `Cc1ccnc(SCc2cc(=O)c(NC(=O)c3ccc([N+](=O)[O-])cc3)co2)n1` the figure was > 79 µM (inactive).
With `Cc1ccc(SCc2cc(=O)c(OC(=O)c3ccc(Cl)c([N+](=O)[O-])c3)co2)cc1` the figure was 12.8 µM; with `O=C(Oc1coc(CSc2ccc(Cl)cc2)cc1=O)c1ccc(Cl)c([N+](=O)[O-])c1`, 4.53 µM.
To `O=C(Oc1coc(CN2CCOCC2)cc1=O)c1ccc([N+](=O)[O-])cc1` belongs 16.4 µM.
